According to ChEMBL document CHEMBL2311332, “Epidithiodiketopiperazine as a pharmacophore for protein lysine methyltransferase G9a inhibitors: reducing cytotoxicity by structural simplification” (Bioorg Med Chem Lett, 2013):
Active and inactive are the calls of the source. The calls are words filed in the database; no cut-off is given here.

Key:
[1] = target: T1, Histone-lysine N-methyltransferase EHMT2 (Homo sapiens, UniProt Q96KQ7); assay: Inhibition of protein lysine methyltransferase G9a (unknown origin) by modified ELISA assay
T1 sequence (Q96KQ7 whole entry): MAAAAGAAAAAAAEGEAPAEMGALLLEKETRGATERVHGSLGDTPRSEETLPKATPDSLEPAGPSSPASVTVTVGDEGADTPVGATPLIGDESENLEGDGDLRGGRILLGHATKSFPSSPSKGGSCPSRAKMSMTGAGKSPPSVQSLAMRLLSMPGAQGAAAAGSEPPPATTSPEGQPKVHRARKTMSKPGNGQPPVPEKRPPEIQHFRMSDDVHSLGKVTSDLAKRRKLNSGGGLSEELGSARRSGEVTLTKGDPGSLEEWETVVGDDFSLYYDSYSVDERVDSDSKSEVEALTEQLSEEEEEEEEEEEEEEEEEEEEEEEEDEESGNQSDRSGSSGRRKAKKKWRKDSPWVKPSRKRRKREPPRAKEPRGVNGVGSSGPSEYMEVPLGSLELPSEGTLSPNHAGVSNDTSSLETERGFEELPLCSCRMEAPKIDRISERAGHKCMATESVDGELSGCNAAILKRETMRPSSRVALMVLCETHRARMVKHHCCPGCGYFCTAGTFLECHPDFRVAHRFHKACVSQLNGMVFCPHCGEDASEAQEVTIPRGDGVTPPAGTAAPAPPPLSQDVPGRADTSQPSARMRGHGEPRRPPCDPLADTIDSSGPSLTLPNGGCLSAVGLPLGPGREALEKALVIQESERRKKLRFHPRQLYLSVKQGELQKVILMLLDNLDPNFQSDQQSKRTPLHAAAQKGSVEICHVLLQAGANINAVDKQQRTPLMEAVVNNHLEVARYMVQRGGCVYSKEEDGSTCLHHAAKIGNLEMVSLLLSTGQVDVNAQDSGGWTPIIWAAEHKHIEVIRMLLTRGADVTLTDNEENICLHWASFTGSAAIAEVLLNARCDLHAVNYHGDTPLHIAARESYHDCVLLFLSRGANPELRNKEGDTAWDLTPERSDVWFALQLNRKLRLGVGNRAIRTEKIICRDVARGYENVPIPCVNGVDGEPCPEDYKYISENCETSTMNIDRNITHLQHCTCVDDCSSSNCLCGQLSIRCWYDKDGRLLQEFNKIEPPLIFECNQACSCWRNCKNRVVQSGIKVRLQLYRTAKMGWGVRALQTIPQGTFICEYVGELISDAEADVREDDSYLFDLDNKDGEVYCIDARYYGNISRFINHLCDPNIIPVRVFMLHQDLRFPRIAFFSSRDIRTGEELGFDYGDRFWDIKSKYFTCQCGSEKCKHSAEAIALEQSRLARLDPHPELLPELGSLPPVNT

[2] = target: T1, Histone-lysine N-methyltransferase EHMT2; assay: Inhibition of protein lysine methyltransferase G9a (unknown origin) by ELISA assay
HL-60 = assay: Cytotoxicity against human HL60 cells at 3 to 30 uM after 4 hrs by Alamar Blue assay; assay type: cell-based; conditions: hl-60, 4 h
Outline: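 HL-60 cells were exposed to the derivatives for 4 h. Cell viability was then read by alamarBlue.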

[3] = target: Thioredoxin reductase (Homo sapiens) (UniProt Q16881+Q9NNW7+Q86VQ6); assay: Inhibition of thioredoxin reductase (unknown origin) assessed as reduction of DTNB at 10 uM; assay type: protein assay

Row | IC50 [2] [µM] | Compound | IC50 [1] [µM] | Activity (HL-60) | inhibition [3]
1 | > 50 | CN1C(=O)[C@H]2C[C@]3([C@]45C[C@@H]6C(=O)N(C)[C@H](CO)C(=O)N6[C@H]4Nc4ccccc45)c4ccccc4N[C@@H]3N2C(=O)[C@H]1CO | > 100 | – | –
2 | – | CN1C(=O)[C@@H]2C[C@@]3([C@@]45C[C@H]6C(=O)N(C)[C@@H](CO)C(=O)N6[C@@H]4Nc4ccccc45)c4ccccc4N[C@H]3N2C(=O)[C@@H]1CO | > 100 | – | –
3 | – | CN1C(=O)[C@]23C[C@@]4([C@@]56C[C@]78SS[C@](CO)(C(=O)N7[C@@H]5Nc5ccccc56)N(C)C8=O)c5ccccc5N[C@H]4N2C(=O)[C@@]1(CO)SS3 | 6.4 | – | –
4 | – | CN1C(=O)C23CCCN2C(=O)C1(CO)SSS3 (racemic) | 5.3 | Non-toxic | inactive
5 | – | CN1C(=O)C23CCCN2C(=O)C1(CO)SS3 (racemic) | 5.2 | Non-toxic | inactive
6 | – | CN1C(=O)[C@@]23C[C@]4([C@]56C[C@@]78S[C@](CO)(C(=O)N7[C@H]5Nc5ccccc56)N(C)C8=O)c5ccccc5N[C@@H]4N2C(=O)[C@@]1(CO)S3 | > 100 | – | –
7 | – | CN1C(=O)C2(S)CCCN2C(=O)C1(S)CO (racemic) | 13.1 | Non-toxic | –
8 | – | CN1C(=O)[C@@]23C[C@@H]4c5ccccc5N[C@@H]4N2C(=O)[C@@]1(CO[Si](C)(C)C(C)(C)C)SS3 | 3.3 | – | –
9 | – | CN1C(=O)[C@@]23C[C@]4([C@]56C[C@@]78SS[C@@](CO)(C(=O)N7[C@H]5Nc5ccccc56)N(C)C8=O)c5ccccc5N[C@@H]4N2C(=O)[C@]1(CO)SS3 [CHAETOCIN] | 7.2 | – | –
10 | – | CN1C(=O)[C@@]23C[C@]4([C@]56C[C@@]78SS[C@](CO[Si](C)(C)C(C)(C)C)(C(=O)N7[C@H]5Nc5ccccc56)N(C)C8=O)c5ccccc5N[C@@H]4N2C(=O)[C@@]1(CO[Si](C)(C)C(C)(C)C)SS3 | 7.2 | – | –
11 | – | CN1C(=O)[C@@]2(S)C[C@]3([C@]45C[C@]6(S)C(=O)N(C)[C@](S)(CO)C(=O)N6[C@H]4Nc4ccccc45)c4ccccc4N[C@@H]3N2C(=O)[C@@]1(S)CO | 27.1 | – | –
12 | – | CN1C(=O)[C@]23C[C@H]4c5ccccc5N[C@H]4N2C(=O)[C@]1(CO[Si](C)(C)C(C)(C)C)SS3 | 23.5 | – | –
